Test results: ChEMBL document CHEMBL4825680, “Structure-based discovery of potent and selective small-molecule inhibitors targeting signal transducer and activator of transcription 3 (STAT3)” (Eur J Med Chem, 2021)
The source made the active and inactive calls. The rule behind the calls is not given here.

Legend:
MDA-MB-468 [1] = test: Induction of apoptosis in human MDA-MB-468 cells assessed as early apoptotic cells at 1 uM after 48 hrs by Annexin-V-FITC/propidium iodide staining based flow cytometric analysis (reference value: 2.66%); type: functional
[2] = Metabolic stability in human liver microsomes assessed as half life at 0.1 uM preincubated for 10 mins followed by NADPH addition and measured upto 60 mins by LC-MS/MS analysis; type: ADME, Microsome; settings: time <=70 min
Summary of the method: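 Microsomes at 0.33 mg/mL in 0.1 M Tris pH 7.4 with 5 mM MgCl2; compound final 0.1 μM (0.01% DMSO, 0.005% BSA). Preincubated 10 min at 37 °C, then started with 1 mM NADPH. Sampled at 0, 7, 17, 30 and 60 min and quenched with cold methanol. Centrifuged, then analysed by LC-MS/MS.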

[3] = biological target: T1, Signal transducer and activator of transcription 5A (Homo sapiens) (UniProt P42229); test: Inhibition of STAT5 phosphorylation at Y694 residue in human MDA-MB-231 cells at 0.3 to 3 uM after 3 hrs by Western blotting analysis; type: cell-based; settings: dose 0.3-3 µM
T1 sequence (whole entry): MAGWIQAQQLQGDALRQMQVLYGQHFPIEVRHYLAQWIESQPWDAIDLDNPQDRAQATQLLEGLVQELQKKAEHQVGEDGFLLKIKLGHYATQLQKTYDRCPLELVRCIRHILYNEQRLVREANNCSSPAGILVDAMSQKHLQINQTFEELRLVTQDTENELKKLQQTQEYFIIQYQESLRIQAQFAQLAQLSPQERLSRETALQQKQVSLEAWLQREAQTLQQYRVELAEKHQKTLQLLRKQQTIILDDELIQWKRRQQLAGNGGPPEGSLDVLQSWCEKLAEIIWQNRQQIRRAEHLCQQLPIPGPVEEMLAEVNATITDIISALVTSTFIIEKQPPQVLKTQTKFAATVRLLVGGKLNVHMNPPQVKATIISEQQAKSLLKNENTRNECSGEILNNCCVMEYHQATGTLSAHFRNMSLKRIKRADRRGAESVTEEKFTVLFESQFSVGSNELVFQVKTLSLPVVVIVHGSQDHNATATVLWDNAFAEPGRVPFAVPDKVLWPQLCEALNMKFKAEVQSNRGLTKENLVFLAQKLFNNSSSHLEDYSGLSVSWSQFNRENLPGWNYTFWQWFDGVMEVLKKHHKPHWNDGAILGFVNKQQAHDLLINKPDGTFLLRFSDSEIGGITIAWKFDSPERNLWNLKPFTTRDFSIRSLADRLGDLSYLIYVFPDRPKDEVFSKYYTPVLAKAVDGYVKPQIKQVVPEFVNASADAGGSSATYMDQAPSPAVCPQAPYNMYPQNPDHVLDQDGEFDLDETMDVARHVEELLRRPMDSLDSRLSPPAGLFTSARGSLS

[4] = biological target: T2, Signal transducer and activator of transcription 3 (Homo sapiens, UniProt P40763); test: Inhibition of STAT3 in human HCC70 cells assessed as downregulation of c-Myc expression at 0.3 to 3 uM after 24 hrs by western blot analysis; type: cell-based; settings: dose 0.3-3 µM
T2 sequence (P40763 whole entry): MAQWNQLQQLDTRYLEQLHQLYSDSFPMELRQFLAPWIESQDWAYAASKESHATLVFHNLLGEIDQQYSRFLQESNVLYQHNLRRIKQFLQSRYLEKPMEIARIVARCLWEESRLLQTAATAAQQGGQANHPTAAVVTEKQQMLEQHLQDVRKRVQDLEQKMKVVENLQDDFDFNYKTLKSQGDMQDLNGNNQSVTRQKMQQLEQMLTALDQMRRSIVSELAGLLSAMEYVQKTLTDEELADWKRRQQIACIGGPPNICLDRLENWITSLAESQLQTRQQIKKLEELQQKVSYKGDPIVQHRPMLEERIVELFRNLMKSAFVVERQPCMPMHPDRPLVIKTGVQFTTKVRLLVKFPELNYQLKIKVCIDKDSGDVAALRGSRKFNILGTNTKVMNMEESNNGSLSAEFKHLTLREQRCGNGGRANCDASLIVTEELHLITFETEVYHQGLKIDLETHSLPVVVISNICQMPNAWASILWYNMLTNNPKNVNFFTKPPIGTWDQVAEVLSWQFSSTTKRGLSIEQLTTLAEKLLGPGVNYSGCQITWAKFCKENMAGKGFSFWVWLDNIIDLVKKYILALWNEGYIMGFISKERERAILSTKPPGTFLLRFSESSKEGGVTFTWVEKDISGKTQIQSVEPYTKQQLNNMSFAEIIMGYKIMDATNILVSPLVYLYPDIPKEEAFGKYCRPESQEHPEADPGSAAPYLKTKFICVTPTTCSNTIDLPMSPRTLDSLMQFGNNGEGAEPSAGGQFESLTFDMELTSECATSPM
Summary of the method: (§1)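 TNBC cells given vehicle (0.1% DMSO) or graded compound levels for 24 h, lysed in RIPA with PMSF and phosphatase inhibitors. BCA-quantified lysate (20–50 µg) run on SDS-PAGE, transferred to PVDF, blocked in 5% BSA. Probed overnight at 4 °C for Bcl-xL, Mcl-1 and c-Myc, with β-actin. HRP secondary, ECL detection. Three independent experiments.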

[5] = Toxicity in mouse xenografted with human MDA-MB-231-4175 cells assessed as morphological change in spleen at 5 to 15 mg/kg, […] once daily for 20 days by HE staining based assay; type: organism-based; settings: in vivo, iv, 480 h, dose 5-15 mg/kg, time 20 day
Summary of the method: (§2)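 Female NOD-SCID mice aged 4–5 weeks, given 2×10^6–3×10^6 MDA-MB-231-4175 cells subcutaneously in the flank. At about 100 mm³ tumour volume, randomised n=6/group: vehicle (PBS with 15% Cremophor EL), 5 or 15 mg/kg intraperitoneally daily. Killed at day 20; heart, liver, spleen, lung and kidney collected for morphological examination.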

[6] = biological target: T2, Signal transducer and activator of transcription 3; test: Inhibition of STAT3 in human HCC70 cells assessed as downregulation of Bcl-xL expression at 0.3 to 3 uM after 24 hrs by western blot analysis; type: cell-based; settings: dose 0.3-3 µM; summary of the method: as §1
[7] = Induction of apoptosis in human MDA231-LM2-4175 cells assessed as late apoptotic cells at 3 uM after 48 hrs by Annexin-V-FITC/propidium iodide staining based flow cytometric analysis (reference value: 2.60%); type: functional
MDA-MB-468 [8] = test: Inhibition of cell migration in human MDA-MB-468 cells incubated for 12 to 96 hrs by wound healing assay; type: functional, cell-based; settings: dose 0.3-3 µM, time 12-96 hrs
Summary of the method: (§3)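 Cells grown to 100% confluence, then scratched with a pipette tip. Treated with 0–3 μM until vehicle-treated cells had migrated into the scratch. Images taken by microscope after about 12–96 h. Triplicate experiments.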

[9] = biological target: T2, Signal transducer and activator of transcription 3; test: Inhibition of STAT3 in human MDA231-LM2-4175 cells assessed as downregulation of Bcl-xL expression at 0.3 to 3 uM after 24 hrs by western blot analysis; type: cell-based; settings: dose 0.3-3 µM; summary of the method: as §1
[10] = Toxicity in mouse xenografted with human MDA-MB-231-4175 cells assessed as morphological change in liver at 5 to 15 mg/kg, […] once daily for 20 days by HE staining based assay; type: organism-based; settings: in vivo, iv, dose 5-15 mg/kg, time 20 day; summary of the method: as §2
MDA-MB-468 [11] = test: Induction of apoptosis in human MDA-MB-468 cells assessed as late apoptotic cells at 3 uM after 48 hrs by Annexin-V-FITC/propidium iodide staining based flow cytometric analysis (reference value: 1.25%); type: functional
MDA231-LM2-4175 [12] = test: Antitumor activity against human MDA231-LM2-4175 cells xenografted in mouse assessed as reduction in Ki67 expression at 5 to 15 mg/kg, iv administered once daily for 20 days by immunohistochemical analysis; type: functional, organism-based; settings: dose 5-15 mg/kg, time 20.0 day
[13] = Induction of apoptosis in human MDA231-LM2-4175 cells assessed as early apoptotic cells at 1 uM after 48 hrs by Annexin-V-FITC/propidium iodide staining based flow cytometric analysis (reference value: 2.49%); type: functional
MDA231-LM2-4175 [14] = test: Antitumor activity against human MDA231-LM2-4175 cells xenografted in mouse assessed as reduction in Bcl-xL expression at 5 to 15 mg/kg, iv administered once daily for 20 days by Western blotting analysis; type: functional, organism-based; settings: dose 5-15 mg/kg, time 20.0 day
MDA-MB-231 = test: Inhibition of cell migration in human MDA-MB-231 cells incubated for 12 to 96 hrs by wound healing assay; type: functional, cell-based; settings: dose 0.3-3 µM, time 12-96 hrs; summary of the method: as §3
[15] = biological target: T1, Signal transducer and activator of transcription 5A (Homo sapiens); test: Inhibition of STAT5 phosphorylation at Y694 residue in human HCC70 cells at 0.3 to 3 uM after 3 hrs by Western blotting analysis; type: cell-based; settings: dose 0.3-3 µM
[16] = Induction of apoptosis in human MDA231-LM2-4175 cells assessed as viable cells at 1 uM after 48 hrs by Annexin-V-FITC/propidium iodide staining based flow cytometric analysis (reference value: 94.4%); type: functional; settings: read-out: Activity

O=C(Cc1c(-c2ccccc2)nc2ccccn12)Nc1ccc2c(c1)S(=O)(=O)C=C2
Activity (MDA-MB-468 [1]): 24%
half-life at 0.1 µM [2]: 24.2 min
inhibition [3]: inactive
inhibition [4]: Active
Activity [5]: Non-Toxic
inhibition [6]: Active
Activity [7]: 5.71%
inhibition (MDA-MB-468 [8]): Dose-Dependent Effect
inhibition [9]: Active
Activity [10]: Non-Toxic
Activity (MDA-MB-468 [11]): 27.8%
Activity (MDA231-LM2-4175 [12]): inactive
Activity [13]: 6.17%
Activity (MDA231-LM2-4175 [14]): Active
inhibition (MDA-MB-231): Dose-Dependent Effect
inhibition [15]: inactive
viability at 1 µM [16]: 88.7%
